# Experimental data published in ChEMBL document CHEMBL1124476, “1-(2-aminoethyl)-6-aryl-4H- [1,2,4]triazolo[4,3-a][1,4]benzodiazepines with diuretic and natriuretic activity” (J Med Chem, 1989).
# Legend:
# [1] = Diuretic activity at 40 mg/kg (screening dose-84 umol/kg) in male […] in a one stage experiment; T/C = urine vol of treated rats / urine vol of control rats; assay type: functional
# In short: (§1)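 40 mg/kg given by gavage in 25 mL/kg 0.9% saline with 0.5% (carboxymethyl)cellulose. Four rats per agent, two per metabolism cage; 20 controls; 5 h urine. T/C = treated/control urine volume. Stage-1 T/C of 1.66 or more leads to stage 2; product T/C1·T/C2 of 3.34 or more counts as active.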
# [2] = Diuretic activity at 40 mg/kg (screening dose-84.7 umol/kg) in […] in a one stage experiment; T/C = urine vol of treated rats / urine vol of control rats; assay type: functional; in short: as §1
# [3] = Diuretic activity at 40 mg/kg (screening dose-90.5 umol/kg) in […] in a one stage experiment; T/C = urine vol of treated rats / urine vol of control rats; assay type: functional; in short: as §1
# [4] = Diuretic activity at 40 mg/kg (screening dose-90.1 umol/kg) in […] in a one stage experiment; T/C = urine vol of treated rats / urine vol of control rats; assay type: functional; in short: as §1
# [5] = Diuretic activity at 40 mg/kg (screening dose-84 umol/kg) in male […] in a two stage experiment; T/C1.2 = urine vol of treated rats / urine vol of control rats; assay type: functional; in short: as §1
# Rattus norvegicus [6] = test: Mean excretion of sodium in conscious rats at a dose of 30 mg/kg given orally; assay type: ADME, organism-based; set-up: dose 30 mg/kg, route oral; conditions: in vivo, po
# In short: (§2)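 Male Sprague-Dawley rats, about 160 g, fasted 24 h and water withheld 1 1/2 h beforehand; food and water withheld during the test. Dosing by gavage with 25 mL/kg 0.9% saline containing 0.5% (carboxymethyl)cellulose, agent dissolved or suspended. Three cages of two rats each per dose, held in metabolism cages. Urine collected over 5 h. Volume given in mL, Na+ in mequiv. Significance versus control at P < 0.05.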
# Rattus norvegicus [7] = test: Mean excretion of potassium in conscious rats at a dose of 10 mg/kg given orally; assay type: ADME, organism-based; set-up: dose 10 mg/kg, route oral; conditions: in vivo, po
# In short: (§3)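 Secondary dose-response in male Sprague-Dawley rats (~160 g), fasted and hydrated as in the primary screen. Oral gavage at 0.3-100 mg/kg in 25 mL/kg saline/0.5% CMC, three cages of two rats per dose. Urine collected 5 h; Na, K, Cl, HCO3 measured. Values are mean excretion (mequiv), compared with controls at P < 0.05.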
# Rattus norvegicus [8] = test: Mean excretion of chloride in conscious rats at a dose of 30 mg/kg given orally; assay type: ADME, organism-based; set-up: dose 30 mg/kg, route oral; conditions: in vivo, po; in short: as §3
# Rattus norvegicus [9] = test: Mean excretion of […] in conscious rats at a dose of 1.0 mg/kg given orally; assay type: ADME, organism-based; set-up: dose 1 mg/kg, route oral; conditions: in vivo, po; in short: as §2
# Rattus norvegicus [10] = test: Mean excretion of potassium in conscious rats at a dose of 0.3 mg/kg given orally; assay type: ADME, organism-based; set-up: dose 0.3 mg/kg, route oral; conditions: in vivo, po; in short: as §3
# Rattus norvegicus [11] = organism: Rattus norvegicus; test: […]; assay type: ADME, organism-based, Urine; set-up: dose 30 mg/kg, route oral; conditions: in vivo, po, 30 mg/kg; in short: as §2
# Rattus norvegicus [12] = test: Mean excretion of potassium in conscious rats at a dose of 30 mg/kg given orally; assay type: ADME, organism-based; set-up: dose 30 mg/kg, route oral; conditions: in vivo, po; in short: as §3
# Rattus norvegicus [13] = test: Mean excretion of potassium in conscious rats at a dose of 1.0 mg/kg given orally; assay type: ADME, organism-based; set-up: dose 1 mg/kg, route oral; conditions: in vivo, po; in short: as §3
# Rattus norvegicus [14] = organism: Rattus norvegicus; test: […]; assay type: ADME, organism-based, Urine; set-up: dose 1 mg/kg, route oral; conditions: in vivo, po, 1 mg/kg
# In short: (§4)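 Dose-response test in male Sprague-Dawley rats of about 160 g, fasted 24 h, with water withheld 1½ h before and during the test. Each rat got a single gavage of 25 mL/kg 0.9% saline with 0.5% carboxymethylcellulose carrying the agent (0.3–100 mg/kg range). Rats were housed two per metabolism cage, and urine was collected for 5 h. Mean urine volume (mL) was compared with controls (P < 0.05).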
# [15] = Diuretic activity at 40 mg/kg (screening dose-84.7 umol/kg) in […] in a two stage experiment; T/C1.2 = urine vol of treated rats / urine vol of control rats; assay type: functional; in short: as §1
# Rattus norvegicus [16] = organism: Rattus norvegicus; test: […]; assay type: ADME, organism-based, Urine; set-up: dose 100 mg/kg, route oral; conditions: in vivo, po, 100 mg/kg; in short: as §2
# Rattus norvegicus [17] = test: Mean excretion of Cl- in conscious rats at a dose of 0.3 mg/kg given orally; assay type: ADME, organism-based, Urine; set-up: dose 0.3 mg/kg, route oral; conditions: in vivo, po; in short: as §4
# Rattus norvegicus [18] = test: Mean excretion of sodium in conscious rats at a dose of 0.3 mg/kg given orally; assay type: ADME, organism-based; set-up: dose 0.3 mg/kg, route oral; conditions: in vivo, po; in short: as §2
# Rattus norvegicus [19] = test: Mean excretion of potassium in conscious rats at a dose of 100 mg/kg given orally; assay type: ADME, organism-based; set-up: dose 100 mg/kg, route oral; conditions: in vivo, po; in short: as §3
# Rattus norvegicus [20] = test: Mean excretion of chloride in conscious rats at a dose of 100 mg/kg given orally; assay type: ADME, organism-based; set-up: dose 100 mg/kg, route oral; conditions: in vivo, po; in short: as §3
# Rattus norvegicus [21] = organism: Rattus norvegicus; test: […]; assay type: ADME, organism-based, Urine; set-up: dose 0.3 mg/kg, route oral; conditions: in vivo, po, 0.3 mg/kg; in short: as §4
# Rattus norvegicus [22] = test: Mean excretion of chloride in conscious rats at a dose of 3.0 mg/kg given orally; assay type: ADME, organism-based; set-up: dose 3 mg/kg, route oral; conditions: in vivo, po; in short: as §3
# Rattus norvegicus [23] = test: Mean excretion of sodium in conscious rats at a dose of 100 mg/kg given orally; assay type: ADME, organism-based; set-up: dose 100 mg/kg, route oral; conditions: in vivo, po; in short: as §2
# Rattus norvegicus [24] = test: Mean excretion of potassium in conscious rats at a dose of 3.0 mg/kg given orally; assay type: ADME, organism-based; set-up: dose 3 mg/kg, route oral; conditions: in vivo, po; in short: as §3
# Rattus norvegicus [25] = test: Mean excretion of chloride in conscious rats at a dose of 10 mg/kg given orally; assay type: ADME, organism-based; set-up: dose 10 mg/kg, route oral; conditions: in vivo, po; in short: as §3
# Rattus norvegicus [26] = organism: Rattus norvegicus; test: […]; assay type: ADME, organism-based, Urine; set-up: dose 10 mg/kg, route oral; conditions: in vivo, po, 10 mg/kg; in short: as §2
# Rattus norvegicus [27] = test: Mean excretion of sodium in conscious rats at a dose of 10 mg/kg given orally; assay type: ADME, organism-based; set-up: dose 10 mg/kg, route oral; conditions: in vivo, po; in short: as §2
# Rattus norvegicus [28] = test: Mean excretion of sodium in conscious rats at a dose of 3.0 mg/kg given orally; assay type: ADME, organism-based; set-up: dose 3 mg/kg, route oral; conditions: in vivo, po; in short: as §2
# Rattus norvegicus [29] = organism: Rattus norvegicus; test: […]; assay type: ADME, organism-based, Urine; set-up: dose 3 mg/kg, route oral; conditions: in vivo, po, 3 mg/kg; in short: as §2
# Rattus norvegicus [30] = test: Mean excretion of chloride in conscious rats at a dose of 1.0 mg/kg given orally; assay type: ADME, organism-based; set-up: dose 1 mg/kg, route oral; conditions: in vivo, po; in short: as §3
smiles,measurement,setting,value
CN(C)CC(c1ccccc1)c1nnc2n1-c1ccc(Cl)cc1C(c1ccc(Cl)cc1)=NC2 (centres undefined),T/C 1,[1],1.49
COc1cccc(C2=NCc3nnc(C(CN(C)C)c4ccccc4)n3-c3ccc(Cl)cc32)c1 (centres undefined),T/C 1,[2],1.34
CN(C)CC(c1ccccc1)c1nnc2n1-c1ccccc1C(c1ccccc1Cl)=NC2 (centres undefined),T/C 1,[3],1.62
CN(C)CC(c1ccccc1)c1nnc2n1-c1ccccc1C(c1ccccc1)=NC2.Cl (centres undefined),T/C 1,[4],1.48
CN(C)CC(c1ccccc1)c1nnc2n1-c1ccc(Cl)cc1C(c1ccccc1Cl)=NC2 (centres undefined),T/C 1.2,[5],2.66
same,T/C 1,[1],1.87
COc1ccccc1C(CN(C)C)c1nnc2n1-c1ccc(Cl)cc1C(c1ccccc1)=NC2 (centres undefined),Mean excretion of Na+,Rattus norvegicus [6],0.61 m equiv
same,Mean excretion of K+,Rattus norvegicus [7],0.22 m equiv
same,Mean excretion of Cl-,Rattus norvegicus [8],0.76 m equiv
same,Mean excretion of Na+,Rattus norvegicus [9],0.6 m equiv
same,Mean excretion of K+,Rattus norvegicus [10],0.17 m equiv
same,Mean urine volume,Rattus norvegicus [11],5.19 mL
same,Mean excretion of K+,Rattus norvegicus [12],0.23 m equiv
same,Mean excretion of K+,Rattus norvegicus [13],0.23 m equiv
same,Mean urine volume,Rattus norvegicus [14],5.08 mL
same,T/C 1.2,[15],5.03
same,Mean urine volume,Rattus norvegicus [16],4.56 mL
same,Mean excretion of Cl-,Rattus norvegicus [17],0.69 m equiv
same,Mean excretion of Na+,Rattus norvegicus [18],0.63 m equiv
same,Mean excretion of K+,Rattus norvegicus [19],0.26 m equiv
same,Mean excretion of Cl-,Rattus norvegicus [20],0.69 m equiv
same,Mean urine volume,Rattus norvegicus [21],4.8 mL
same,Mean excretion of Cl-,Rattus norvegicus [22],0.8 m equiv
same,Mean excretion of Na+,Rattus norvegicus [23],0.6 m equiv
same,Mean excretion of K+,Rattus norvegicus [24],0.24 m equiv
same,Mean excretion of Cl-,Rattus norvegicus [25],0.71 m equiv
same,Mean urine volume,Rattus norvegicus [26],4.92 mL
same,Mean excretion of Na+,Rattus norvegicus [27],0.72 m equiv
same,T/C 1,[2],2.69
same,Mean excretion of Na+,Rattus norvegicus [28],0.68 m equiv
same,Mean urine volume,Rattus norvegicus [29],5.38 mL
same,Mean excretion of Cl-,Rattus norvegicus [30],0.69 m equiv
CN(C)CC(c1cccc(Cl)c1)c1nnc2n1-c1ccc(Cl)cc1C(c1ccccc1)=NC2 (centres undefined),T/C 1.2,[5],3.2
same,T/C 1,[1],1.86
